Here are results for three sequences from article PMC4109024 (Nature communications, 2014).

Entries after “also recorded” stand apart in the source; their conditions may differ.

Data set [1] concerns CNGB3-expressing A431 cells. Nature of the data set: Inhibition of KLAK-z13 plus HLA-z13 cytotoxicity by z13 / palmitoyl-z13. The note with it: KLAK-z13 100 μg/ml + HLA-z13 25 μg/ml, 37 °C, 6 hours; average of triplicate; repeated three times. Format: cell-based.
The subject of data set [2] is human endometrial adenocarcinoma Ishikawa cells. Description: Phage binding/internalization to Ishikawa cells. It counts as cell-based. The following applies: cloned phage, 37°C, 30 min; plaque forming assay; repeated three times. In outline:
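Phage clones came from a T7 library of linear 9-mer peptides. Each selection round had two steps: 1 h in vivo subtraction in female mouse peritoneum, then 30 min internalization into Ishikawa monolayers at 37 °C. Clones from three such rounds were each added to Ishikawa monolayers, or A431 controls, for 30 min at 37 °C. Internalized phage was counted by plaque assay, and binding was expressed as plaques recovered relative to phage added.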

In data set [3] the test system is Ishikawa cell surface proteins. Nature of the data set: z13 affinity isolation of biotinylated Ishikawa cell surface proteins. The following applies: biotinylated Ishikawa lysate; z13 peptide 1 mg/ml elution; avidin blot. It counts as binding, human. Put shortly: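 Ishikawa monolayers were surface-biotinylated with sulpho-NHS-LC-biotin (0.5 mg/ml in PBS, 30 min) and solubilized at 4 °C in TBS with 50 mM octyl-thio-glucoside and protease inhibitors. Lysate was precleared on agarose for 2 h at 4 °C, then bound to peptide-conjugated agarose. Elution used peptide at 1 mg/ml, with an irrelevant peptide as control. Eluates were analysed by SDS–PAGE, peroxidase-avidin blot and chemiluminescence.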

Data set [4] has as its system CNGB3-Myc transfected A431 cells. Nature of the data set: Cell viability assay, CNGB3-positive A431 cells. Format: cell-based. The following applies: 37°C, 6 hours, ATP by CellTiter Glo; for Concentration above which cell viability was affected, CNGB3-positive A431: single peptide. In outline: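 CNGB3–MYC-transfected A431 cells, with untransfected CNGB3-negative A431 as control, grown in DME/F12 with 10% FCS. Cells were exposed to single peptides or the two-peptide combination at a range of concentrations for 6 h at 37 °C. Peptide stocks were 100 μg/μl in DMSO, and a DMSO-only control was run at 0.01% final. Viability was read as ATP content by CellTiter Glo luminescence.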

For data set [5], the system named is CNGB3-MYC expressing HEK293T cells. Description: TUNEL apoptosis assay, CNGB3-MYC HEK293T cells. Format: cell-based. Put shortly:
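HEK293T cells transfected with CNGB3–MYC were cultured for 20 h at 37 °C with one of these treatments: no peptide; targeting peptide, 100 μg/ml; pro-apoptotic peptide, 100 μg/ml; its conjugate, 100 μg/ml; endosome-escaping conjugate, 25 μg/ml; or conjugates at 100 plus 25 μg/ml. Stocks were 100 μg/μl in DMSO. Apoptosis was detected by immunoperoxidase TUNEL.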

For data set [6] the test system is unchanged. Nature of the data set: Biotin-z13 localization / endosome-escaping activity. It counts as cell-based. The note with it: 37°C, 30 min, biotin-z13 in presence of HLAH-z13; Alexa 488-avidin.

For the sequence VRRADNRPG [z13], the “Blocking of cytotoxicity of KLAK-z13 plus HLA-z13” value in data set [1] is recorded as “blocked”. The “Binding strength to Ishikawa cells among phage clones” value in data set [2] is “the strongest binder”. Further, in data set [3], the “Protein bound to z13 beads and eluted by z13 peptide” value is listed as “single 68 kDa protein”. The “Cell viability, CNGB3-positive A431” value in data set [4] is “cell viability was not affected”.

In the case of HLAHLAHHLAHLAHHLAHVRRADNRPG [HLAH-z13], the “Apoptosis of CNGB3-expressing HEK293T cells, HLAH-z13 25 μg/ml” value in data set [5] (25 μg/ml, 37°C, 20 hours, TUNEL) is recorded as “did not undergo apoptosis”. Further, in data set [4], the “Cell viability, CNGB3-positive A431” value is on record as “cell viability was not affected except at high concentrations” and the “Concentration above which cell viability was affected, CNGB3-positive A431” value was over 50 µg/mL. Besides, in data set [6], the “Effect on biotin-z13 localization (endosome-escaping activity)” value was “diffuse cytoplasmic signals”.

Consider KLAKLAKKLAKLAKKLAKVRRADNRPG [dKLAK-z13], for which, in data set [5] (culture medium of transfected cells, concentration not given), the “Apoptosis of CNGB3-MYC transfected HEK293T cells, dKLAK-z13 alone” value was “apoptosis was not induced; also recorded: did not induce apoptosis”. Also, in data set [4], the “Cell viability, CNGB3-positive A431” value is reported as “cell viability was not affected except at high concentrations” and the “Concentration above which cell viability was affected, CNGB3-positive A431” value was over 200 µg/mL.
